ChEMBL document CHEMBL2086351, “Α-aryl-N-alkyl nitrones, as potential agents for stroke treatment: synthesis, theoretical calculations, antioxidant, anti-inflammatory, neuroprotective, and brain-blood barrier permeability properties” (J Med Chem, 2012)

Legend:
[1] = Antioxidant activity against AAPH-induced lipid peroxidation assessed as induction time of inhibition at 0.1 mM; type: functional
[2] = tested on: Radical scavenging activity; assay: Antioxidant activity assessed as DPPH radical scavenging activity at 0.5 mM after 2 hrs by spectrophotometric analysis; type: functional
Outline: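 DPPH radical test, measuring initial absorbance and absorbance after reaction spectrophotometrically.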

[3] = Antioxidant activity assessed as Fe3+/ascorbic acid-induced hydroxyl radical scavenging activity at 0.1 mM after 30 mins; type: functional
Outline: (§1)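 Tested in vitro at 0.1 mM. The hydroxyl radical line measures competition with DMSO for hydroxyl radicals. Superoxide was generated at pH 7.4 and read as nitroblue tetrazolium reduction to formazan at 560 nm. LOX inhibition was measured by UV absorbance enzyme assay with plant lipoxygenase.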

[4] = Antioxidant activity assessed as superoxide anion radical scavenging activity at 0.1 mM after 10 mins by tetrazolium dye assay; type: functional; outline: as §1
[5] = molecular target: Lipoxygenase (Glycine max) (UniProt Q39829); assay: Inhibition of soybean lipoxygenase assessed as conversion of sodium linoleate to 13-hydroperoxylinoleic acid at 0.1 mM by competitive inhibition assay; outline: as §1
[6] = Neuroprotective activity in Sprague-Dawley rat primary cortical neurons assessed as reversal of oxygen-glucose deprivation-induced neuronal damage at 100 uM by treated 4 hrs after OGD challenge measured after 24 hrs MTT assay relative to control; type: functional, cell-based; details: Cerebral cortex neuron
Outline: (§2)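 Primary cerebral cortex neurons, cultured 6–8 days, underwent 4 h oxygen–glucose deprivation. Compounds (0.1 μM–10 mM range) were added at the start of a 24 h reperfusion. Viability was read by MTT with untreated control as 100%. Neuroprotection = % recovery from the reperfusion-only value (0%) to control (100%). Three to five independent experiments; mean ± SEM.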

[7] = Neuroprotective activity in Sprague-Dawley rat primary cortical neurons assessed as reversal of oxygen-glucose deprivation-induced neuronal damage at 250 uM by treated 4 hrs after OGD challenge measured after 24 hrs MTT assay relative to control; type: functional, cell-based; details: Cerebral cortex neuron; outline: as §2
[8] = Neuroprotective activity in Sprague-Dawley rat primary cortical neurons assessed as reversal of oxygen-glucose deprivation-induced neuronal damage at 1 uM by treated 4 hrs after OGD challenge measured after 24 hrs MTT assay relative to control; type: functional, cell-based; details: Cerebral cortex neuron; outline: as §2
[9] = Neuroprotective activity in Sprague-Dawley rat primary cortical neurons assessed as reversal of oxygen-glucose deprivation-induced neuronal damage at 250 uM by treated 4 hrs after OGD challenge measured after 24 hrs by LDH release assay relative to control; type: functional, Cerebral cortex neuron
Outline: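 Primary cortical neurons, cultured 6–8 days, underwent 4 h oxygen–glucose deprivation followed by 24 h reperfusion. Compounds (1–250 μM) were added at reperfusion. Necrotic death was read as LDH release, normalized to untreated reperfusion cells as 100%. Four independent experiments; mean ± SEM; one-way ANOVA with Holm–Sidak post test.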

[10] = Permeability of the compound at pH 7.4 by PAMPA; type: ADME; details: read-out: permeability
Outline: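 PAMPA-BBB method of Di et al. (passive blood–brain barrier permeation). Effective permeability is reported as Pe in 10−6 cm s−1.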

[11] = tested on: Mus musculus; assay: Neuroprotective activity in NMRI mouse assessed as protection against tert-butyl hydroperoxide-mediated lethality at 150 mg/kg, ip administered 30 mins before t-BHP challenge measured after 1 to 24 hrs; type: functional; details: route intraperitoneal

For `CC(C)(C)/[N+]([O-])=C/c1cccc(C(F)(F)F)c1`, the TIME [1] was 0 h, the Activity [2] was 0.9% and the Activity [3] was 60%. The Activity [4] was 29%, the inhibition [5] was 65% and the Activity [6] was 101%. The Activity [7] was 81.2%, the Activity [8] was 71.2% and the Activity [9] was 70.08%. It also gave a Papp [10] of 27 ×10⁻⁶ cm/s and an Activity [11] of 12%.
